Experimental data reported in ChEMBL document CHEMBL4477183, “Antimicrobial Peptide from the Wild Bee Hylaeus signatus Venom and Its Analogues: Structure-Activity Study and Synergistic Effect with Antibiotics” (J Nat Prod, 2016).
In brackets after ≈: the same amount, converted by molar mass. Non-standard residues stand in square brackets, D forms with d. Residues, ends and D or L forms follow the SMILES beside them.

Legend:
Pseudomonas aeruginosa [1] = test: Antimicrobial activity against Pseudomonas aeruginosa clinical isolates assessed as reduction in bacterial growth after 20 hrs by […]; format: functional
Procedure, shortened: (§1)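 Broth microdilution in LB (YPG for C. albicans) with 2-fold serial dilutions, final 0.1–100 μM. Mid-log cells grown 3–5 h at 37 °C were added at about 5 × 10^5 cfu/mL, then incubated 20 h at 37 °C with shaking. A540 was read every 15 min to build growth curves. Medium with cells served as growth control; at least three runs in duplicate.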

Pseudomonas aeruginosa [2] = test: Antimicrobial activity against Pseudomonas aeruginosa clinical isolates assessed as FIC index in presence of rifampicin after 20 hrs by drop diffusion test; format: functional
Staphylococcus aureus [3] = test: Antimicrobial activity against Staphylococcus aureus clinical isolates assessed as FIC index in presence of amoxicillin after 20 hrs by drop diffusion test; format: functional
[4] = test system: Staphylococcus epidermidis; test: Antimicrobial activity against Staphylococcus epidermidis assessed as reduction in bacterial growth after 20 hrs by broth microdilution assay
Escherichia coli = test: Antimicrobial activity against Escherichia coli assessed as reduction in bacterial growth after 20 hrs by […]; format: functional; procedure, shortened: as §1
Staphylococcus aureus [5] = test: Antimicrobial activity against Staphylococcus aureus 6271 assessed as reduction in bacterial growth after 20 hrs by broth microdilution assay; details: Staphylococcus aureus, 6271, 20 h
Staphylococcus aureus [6] = test: Antimicrobial activity against Staphylococcus aureus clinical isolates from Liberec regional hospital assessed as reduction in bacterial growth after 20 hrs by broth microdilution assay
Pseudomonas aeruginosa [7] = test: Antimicrobial activity against Pseudomonas aeruginosa 5482 assessed as reduction in bacterial growth after 20 hrs […]; format: functional; details: Pseudomonas aeruginosa, 5482, 20 h; procedure, shortened: as §1
Pseudomonas aeruginosa [8] = test: Antimicrobial activity against Pseudomonas aeruginosa clinical isolates assessed as FIC index in presence of tetracycline after 20 hrs by drop diffusion test; format: functional
Micrococcus luteus = test: Antimicrobial activity against Micrococcus luteus assessed as reduction in bacterial growth after 20 hrs by […]; format: functional; procedure, shortened: as §1
Bacillus subtilis = test: Antimicrobial activity against Bacillus subtilis assessed as reduction in bacterial growth after 20 hrs by […]; format: functional; procedure, shortened: as §1
Staphylococcus aureus [9] = test: Antimicrobial activity against Staphylococcus aureus clinical isolates from university hospital in Motol assessed as reduction in bacterial growth after 20 hrs by drop diffusion test; format: functional
Candida albicans = test: Antifungal activity against Candida albicans assessed as reduction in fungal growth after 20 hrs by […]; format: functional; procedure, shortened: as §1
[10] = Hemolytic activity in human type RBC after 1 hr; format: ADME, cell-based, Erythrocyte; details: red blood cells (erythrocytes), read-out: LC50
Procedure, shortened: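 Peptides at 2.5–400 μM were incubated with a 4% suspension of human erythrocytes in physiological solution for 1 h at 37 °C, then centrifuged at 250g for 5 min; supernatant A540 was read. Saline-treated cells gave 0% lysis and 0.2% Triton X-100 gave 100%. LC50 is the concentration lysing 50% of cells; duplicates in at least two independent experiments.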

| Molecule | MIC (Pseudomonas aeruginosa [1]) | fractional inhibitory concentration index (FICI) (Pseudomonas aeruginosa [2]) | fractional inhibitory concentration index (FICI) (Staphylococcus aureus [3]) | MIC [4] | MIC (Escherichia coli) | MIC (Staphylococcus aureus [5]) | MIC (Staphylococcus aureus [6]) | MIC (Pseudomonas aeruginosa [7]) | fractional inhibitory concentration index (FICI) (Pseudomonas aeruginosa [8]) | MIC (Micrococcus luteus) | MIC (Bacillus subtilis) | MIC (Staphylococcus aureus [9]) | MIC (Candida albicans) | HC50 at 1 h [10] |
| --- | --- | --- | --- | --- | --- | --- | --- | --- | --- | --- | --- | --- | --- | --- |
| CC[C@@H](C)[C@@H](NC(=O)CN)C(=O)N[C@H](CC(C)C)C(=O)N[C@H](CO)C(=O)N[C@H](CO)C(=O)N[C@H](CC(C)C)C(=O)N[C@H](CC(C)C)C(=O)N[C@H](CCCCN)C(=O)N[C@H](CCCCN)C(=O)N[C@H](CC(C)C)C(=O)N[C@H](CCCCN)C(=O)N[C@H](CCCCN)C(=O)N[C@@H](C(=O)N[C@@H](C(=O)N[C@H](C)C(=O)N[C@H](CCCCN)C(N)=O)[C@H](C)CC)[C@H](C)CC (H-G[dI][dL][dS][dS][dL][dL][dK][dK][dL][dK][dK][dI][dI][dA][dK]-NH2) | 9.7 µM (≈ 17 µg/mL) | 0.3 | 0.63 | 3.2 µM (≈ 5.61 µg/mL) | 4.5 µM (≈ 7.89 µg/mL) | 5.7 µM (≈ 9.99 µg/mL) | 2.6 µM (≈ 4.56 µg/mL) | 4.5 µM (≈ 7.89 µg/mL) | 0.75 | ≤ 3 µM | ≤ 7 µM | 6.3 µM (≈ 11 µg/mL) | 9 µM (≈ 15.8 µg/mL) | 333 µM |
| CC[C@@H](C)[C@@H](NC(=O)CN)C(=O)N[C@H](CC(C)C)C(=O)N[C@H](CO)C(=O)N[C@H](CO)C(=O)N[C@H](CC(C)C)C(=O)N[C@H](Cc1c[nH]c2ccccc12)C(=O)N[C@H](CCCCN)C(=O)N[C@H](CCCCN)C(=O)N[C@H](CC(C)C)C(=O)N[C@H](CCCCN)C(=O)N[C@H](CCCCN)C(=O)N[C@@H](C(=O)N[C@@H](C(=O)N[C@H](C)C(=O)N[C@H](CCCCN)C(N)=O)[C@H](C)CC)[C@H](C)CC (H-G[dI][dL][dS][dS][dL][dW][dK][dK][dL][dK][dK][dI][dI][dA][dK]-NH2) | 8.8 µM (≈ 16.1 µg/mL) | 0.29 | 0.73 | 1.7 µM (≈ 3.1 µg/mL) | 5 µM (≈ 9.13 µg/mL) | 6.3 µM (≈ 11.5 µg/mL) | 2.9 µM (≈ 5.29 µg/mL) | 6.7 µM (≈ 12.2 µg/mL) | 0.58 | ≤ 3 µM | ≤ 7 µM | 3.2 µM (≈ 5.84 µg/mL) | 8 µM (≈ 14.6 µg/mL) | 191 µM |
| CC[C@@H](C)[C@@H](NC(=O)CN)C(=O)N[C@H](CCSC)C(=O)N[C@H](CO)C(=O)N[C@H](CO)C(=O)N[C@H](CC(C)C)C(=O)N[C@H](CCSC)C(=O)N[C@H](CCCCN)C(=O)N[C@H](CCCCN)C(=O)N[C@H](CC(C)C)C(=O)N[C@H](CCCCN)C(=O)N[C@H](CCCCN)C(=O)N[C@@H](C(=O)N[C@@H](C(=O)N[C@H](C)C(=O)N[C@H](CCCCN)C(N)=O)[C@H](C)CC)[C@H](C)CC (H-G[dI][dM][dS][dS][dL][dM][dK][dK][dL][dK][dK][dI][dI][dA][dK]-NH2) | 8.5 µM (≈ 15.2 µg/mL) | 0.32 | 0.54 | 2.2 µM (≈ 3.93 µg/mL) | 6.3 µM (≈ 11.3 µg/mL) | 13 µM (≈ 23.2 µg/mL) | 7 µM (≈ 12.5 µg/mL) | 3.2 µM (≈ 5.72 µg/mL) | 0.67 | ≤ 3 µM | ≤ 7 µM | 16 µM (≈ 28.6 µg/mL) | 8 µM (≈ 14.3 µg/mL) | > 400 µM |
| CC1(C)S[C@@H]2[C@H](NC(=O)[C@H](N)c3ccc(O)cc3)C(=O)N2[C@H]1C(=O)O [AMOXICILLIN] | > 100 µM |  |  | 35 µM (≈ 12.8 µg/mL) | 2.7 µM (≈ 0.987 µg/mL) | 17 µM (≈ 6.21 µg/mL) | 35 µM (≈ 12.8 µg/mL) | > 100 µM |  |  |  | 3.5 µM (≈ 1.28 µg/mL) |  |  |
| H-GILSSLLKKLKKIIAK-NH2 | 7.5 µM | 0.39 | 0.69 | 1.8 µM | 8 µM | 16 µM | 3.8 µM | 5 µM | 0.54 | ≤ 3 µM | ≤ 7 µM | 5 µM | 10 µM | 284 µM |
| H-GILSSLLKKLKKWIAK-NH2 | 21 µM | 0.27 | 0.56 | 1.6 µM | 4 µM | 8 µM | 2.6 µM | 8 µM | 0.63 | ≤ 3 µM | ≤ 7 µM | 4 µM | 16 µM | 115 µM |
| H-GILSSLLKKWKKIIAK-NH2 | 7.1 µM | 0.42 | 0.44 | 2.7 µM | 7.5 µM | 20 µM | 7.8 µM | 5 µM | 0.58 | ≤ 3 µM | ≤ 7 µM | 20 µM | 11 µM | > 400 µM |
| H-GILSSLWKKPKKIIAK-NH2 | > 100 µM |  |  | > 100 µM | > 100 µM | > 100 µM | > 100 µM | 98 µM |  | 5.8 µM | 49 µM | > 100 µM | > 100 µM | > 400 µM |
| H-GIMISLMKKLAAHIAK-NH2 | > 100 µM |  |  | 8.8 µM | 12 µM | 43 µM | 35 µM | 47 µM |  | ≤ 3 µM | ≤ 7 µM | 65 µM | 12 µM | 320 µM |
| H-GIMSSLMKKLAAHIAK-NH2 | 68 µM | 0.26 |  | 13 µM | 15 µM | 63 µM | 53 µM | 20 µM | 0.56 | ≤ 3 µM | ≤ 7 µM | 64 µM | 18 µM | > 400 µM |
| H-GIMSSLMKKLAAHIKK-NH2 | 46 µM |  |  | 11 µM | 20 µM | 85 µM | 77 µM | 23 µM |  | ≤ 3 µM | ≤ 7 µM | 90 µM | 5 µM | > 400 µM |
| H-GIMSSLMKKLAAIIAK-NH2 | 17 µM | 0.51 | 0.56 | 5 µM | 3.6 µM | 7.2 µM | 10 µM | 8 µM | 0.76 | ≤ 3 µM | ≤ 7 µM | 10 µM | 8.4 µM | 93 µM |
| H-GIMSSLMKKLKAHIAK-NH2 | 47 µM | 0.21 |  | 16 µM | 30 µM | > 100 µM | > 100 µM | 26 µM | 0.31 | ≤ 3 µM | ≤ 7 µM | > 100 µM | 23 µM | > 400 µM |
| H-GIMSSLMKKLKKHIAK-NH2 | 17 µM | 0.23 |  | 10 µM | 26 µM | > 100 µM | > 100 µM | 6.4 µM | 0.39 | ≤ 3 µM | ≤ 7 µM | > 100 µM | 12 µM | > 400 µM |
